Experimental data published in ChEMBL document CHEMBL1142981, “Identification and synthesis of a novel selective partial PPARdelta agonist with full efficacy on lipid metabolism in vitro and in vivo” (J Med Chem, 2007).
The source made the active and inactive calls. No cut-off for these calls is given here.

What was measured:
[1] = Plasma Cmax in Sprague-Dawley rat at 2.06 mg/kg, po; assay type: ADME, organism-based; parameters: dose 2.06 mg/kg, route oral
Procedure, shortened: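 Male SD rats received a single p.o. or i.v. dose (n = 8 per route) in 5% ethanol, 10% HPCD and phosphate buffer, pH 7.5-8.0. At 5, 15, 30, 60, 90, 120, 240 and 360 min one rat was sacrificed per time point. EDTA plasma was assayed by high turbulence LC-MS/MS. Cmax and bioavailability were taken from oral dosing; volume of distribution is at steady state.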

[2] = molecular target: T1, Peroxisome proliferator-activated receptor alpha (Homo sapiens) (UniProt Q07869); assay: Activity at human liver PPAR alpha expressed in HEK293 cells by GAL4 transactivation assay relative to NNC61-4655; assay type: cell-based
T1 sequence (whole entry): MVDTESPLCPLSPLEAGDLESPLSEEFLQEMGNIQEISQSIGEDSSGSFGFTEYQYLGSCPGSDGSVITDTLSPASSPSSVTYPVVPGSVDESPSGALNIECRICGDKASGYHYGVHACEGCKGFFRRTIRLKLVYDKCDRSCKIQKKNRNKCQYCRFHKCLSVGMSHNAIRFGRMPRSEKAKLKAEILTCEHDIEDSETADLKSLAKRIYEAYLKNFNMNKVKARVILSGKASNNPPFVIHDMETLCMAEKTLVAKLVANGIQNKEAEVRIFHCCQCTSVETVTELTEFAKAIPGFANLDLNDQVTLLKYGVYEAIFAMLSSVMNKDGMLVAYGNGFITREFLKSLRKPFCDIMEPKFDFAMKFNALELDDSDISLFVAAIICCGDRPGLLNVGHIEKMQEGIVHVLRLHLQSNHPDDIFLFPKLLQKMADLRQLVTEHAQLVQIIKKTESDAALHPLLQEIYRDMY

Mus musculus [3] = assay: Decrease in HbA1c level in human ApoB100/CETP transgenic mouse at 10 mg/kg, po after 6 weeks relative to control; assay type: functional; parameters: scale not given: the % may be the effect or the level left
Mus musculus [4] = assay: Decrease in LDL level in human ApoB100/CETP transgenic mouse at 10 mg/kg, po after 6 weeks relative to control; assay type: functional; parameters: scale not given: the % may be the effect or the level left
Mus musculus [5] = assay: Decrease in HbA1c level in human ApoB100/CETP transgenic mouse at 20 mg/kg, po after 6 weeks relative to control; assay type: functional; parameters: scale not given: the % may be the effect or the level left
[6] = molecular target: T2, Peroxisome proliferator-activated receptor delta (Mus musculus) (UniProt P35396); assay: (§1) Agonist activity at mouse PPAR delta expressed in HEK293 cells by PPAR-GAL4 transactivation assay; assay type: functional, cell-based
T2 sequence (whole entry): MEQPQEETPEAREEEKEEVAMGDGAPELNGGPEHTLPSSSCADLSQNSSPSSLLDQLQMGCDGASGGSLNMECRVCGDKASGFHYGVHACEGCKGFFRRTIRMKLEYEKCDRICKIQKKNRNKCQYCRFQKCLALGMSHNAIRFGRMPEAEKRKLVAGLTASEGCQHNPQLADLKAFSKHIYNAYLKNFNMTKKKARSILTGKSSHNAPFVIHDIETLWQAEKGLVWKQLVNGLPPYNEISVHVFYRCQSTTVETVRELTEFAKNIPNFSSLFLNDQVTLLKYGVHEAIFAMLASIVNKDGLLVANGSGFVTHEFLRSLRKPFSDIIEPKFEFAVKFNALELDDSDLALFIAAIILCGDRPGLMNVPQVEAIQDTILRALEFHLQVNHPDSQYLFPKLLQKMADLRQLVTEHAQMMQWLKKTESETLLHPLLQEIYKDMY

[7] = molecular target: T3, Peroxisome proliferator-activated receptor delta (Mus musculus, UniProt P35396); assay: as §1; assay type: functional, cell-based
T3 sequence (P35396 whole entry): T2 sequence (whole entry)

Mus musculus [8] = assay: Decrease in LDL level in human ApoB100/CETP transgenic mouse at 20 mg/kg, po after 6 weeks relative to control; assay type: functional; parameters: scale not given: the % may be the effect or the level left
[9] = molecular target: T4, Peroxisome proliferator-activated receptor gamma (Mus musculus) (UniProt P37238); assay: Agonist activity at mouse PPAR gamma expressed in HEK293 cells up to 30 uM by PPAR-GAL4 transactivation assay; assay type: functional, cell-based
T4 sequence (whole entry): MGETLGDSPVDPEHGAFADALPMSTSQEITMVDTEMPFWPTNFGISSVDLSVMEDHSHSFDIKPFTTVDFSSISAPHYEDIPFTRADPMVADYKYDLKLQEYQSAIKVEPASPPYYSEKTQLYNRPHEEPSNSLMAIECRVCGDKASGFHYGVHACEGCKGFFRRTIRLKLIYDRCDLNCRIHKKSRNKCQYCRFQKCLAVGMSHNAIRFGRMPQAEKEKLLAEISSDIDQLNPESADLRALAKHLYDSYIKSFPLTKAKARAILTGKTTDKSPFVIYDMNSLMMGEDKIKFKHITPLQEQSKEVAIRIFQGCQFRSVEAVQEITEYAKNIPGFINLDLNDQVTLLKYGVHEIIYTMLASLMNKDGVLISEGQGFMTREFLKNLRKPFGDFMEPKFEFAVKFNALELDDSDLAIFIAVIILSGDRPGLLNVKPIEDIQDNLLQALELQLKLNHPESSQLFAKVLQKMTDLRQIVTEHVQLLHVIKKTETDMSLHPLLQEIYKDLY

[10] = Half life in Sprague-Dawley rat at 2.06 mg/kg, po; assay type: ADME, organism-based; parameters: dose 2.06 mg/kg, route oral; conditions: in vivo
Procedure, shortened: (§2)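 Male SD rats dosed once i.v. or p.o. (n = 8 per route), vehicle 5% ethanol, 10% HPCD, phosphate buffer pH 7.5-8.0. One animal sacrificed at each of 5, 15, 30, 60, 90, 120, 240 and 360 min; EDTA plasma analysed by high turbulence LC-MS/MS. Each data point represents one animal.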

Mus musculus [11] = assay: Increase in total ketone bodies level in human ApoB100/CETP transgenic mouse at 5 mg/kg, po after 6 weeks relative to control; assay type: functional
Mus musculus [12] = assay: Decrease in glucose level in human ApoB100/CETP transgenic mouse at 20 mg/kg, po after 6 weeks relative to control; assay type: functional; parameters: scale not given: the % may be the effect or the level left
L6 [13] = assay: Effect on glucose oxidation in rat L6 cells; assay type: functional, cell-based
Procedure, shortened: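 Differentiated rat L6 cells handled as for the fatty acid oxidation assay, with tritiated palmitate replaced by 10 µCi/mL [5-3H]-D-glucose; oxidation measured as 3H-H2O released into medium after TCA stop, collected by overnight equilibration at 50 °C and scintillation counting. FCCP served as positive control.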

[14] = Clearance in Sprague-Dawley rat at 1.06 mg/kg, iv; assay type: ADME, organism-based; parameters: dose 1.06 mg/kg, route intravenous; conditions: in vivo; procedure, shortened: as §2
Mus musculus [15] = assay: Decrease in glucose level in human ApoB100/CETP transgenic mouse at 10 mg/kg, po after 6 weeks relative to control; assay type: functional; parameters: scale not given: the % may be the effect or the level left
Mus musculus [16] = assay: Decrease in insulin level in human ApoB100/CETP transgenic mouse at 10 mg/kg, po after 6 weeks by ELISA relative to control; assay type: functional; parameters: scale not given: the % may be the effect or the level left
L6 [17] = assay: Effect on increase in fatty acid oxidation in rat L6 cells relative to GW-501516; assay type: functional; parameters: concentration or dose not given beside the values
Procedure, shortened: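 Rat L6 myoblasts differentiated 5 days in 2% serum, then treated 42 h with compound (refreshed at 24 h), followed by 6 h with 0.4 mM palmitate containing [9,10-3H]-palmitic acid on 2% fatty-acid-free BSA. Stopped with 10% TCA; released 3H-H2O collected by overnight equilibration at 50 °C and counted.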

Mus musculus [18] = assay: Decrease in triglycerides level in human ApoB100/CETP transgenic mouse at 10 mg/kg, po after 6 weeks relative to control; assay type: functional; parameters: scale not given: the % may be the effect or the level left

Cmax [1]: 508 ng/mL | Efficacy [2]: > 12% | Activity [6]: 167% | EC50 [7]: 0.3 µM | Activity [9]: inactive | half-life [10]: 59 min | clearance [14]: 11.9 mL/min/kg
SMILES: O=C(O)COc1ccc(SCC=C(c2ccc(Br)cc2)c2ccc(Br)cc2)cc1Cl
Activity (Mus musculus [3]): 9% | Activity (Mus musculus [4]): 12% | Activity (Mus musculus [5]): 12% | Activity (Mus musculus [8]): 35% | Activity (Mus musculus [11]): 5% | Activity (Mus musculus [12]): 5% | Activity (L6 [13]): inactive | Activity (Mus musculus [15]): 2% | Activity (Mus musculus [16]): 8% | Activity (L6 [17]): 109% | Activity (Mus musculus [18]): 7%
